Results published in ChEMBL document CHEMBL1135421, “2-(Anilinomethyl)imidazolines as alpha1 adrenergic receptor agonists: the discovery of alpha1a subtype selective 2'-alkylsulfonyl-substituted analogues” (J Med Chem, 2002).
Values joined by “and” are separate entries in the source; they are usually repeats but may differ in a detail not shown here. Equal entries are not always repeated.

How the values were obtained:
[1] = biological target: T1, Alpha-1A adrenergic receptor (Homo sapiens) (UniProt P35348); test: Efficacy as % of the maximal effect observed for nonselective agonist phenylephrine in rat-1 fibroblasts expressing human Alpha-1 adrenergic receptor; format: functional
T1 sequence (whole entry): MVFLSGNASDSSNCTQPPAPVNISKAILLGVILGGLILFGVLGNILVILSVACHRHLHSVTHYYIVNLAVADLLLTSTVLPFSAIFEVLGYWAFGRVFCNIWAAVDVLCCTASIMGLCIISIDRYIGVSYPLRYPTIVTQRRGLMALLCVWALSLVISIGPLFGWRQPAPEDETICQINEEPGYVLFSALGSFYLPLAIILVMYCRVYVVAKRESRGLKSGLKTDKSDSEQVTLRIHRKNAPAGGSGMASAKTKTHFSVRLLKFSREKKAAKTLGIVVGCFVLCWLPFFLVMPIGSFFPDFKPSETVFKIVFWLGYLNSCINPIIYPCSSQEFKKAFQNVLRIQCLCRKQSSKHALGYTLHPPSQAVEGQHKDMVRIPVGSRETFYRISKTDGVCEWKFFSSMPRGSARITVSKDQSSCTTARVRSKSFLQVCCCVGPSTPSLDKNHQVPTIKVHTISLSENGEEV
In short: (§1)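 Rat-1 fibroblasts expressing human α1a/α1b/α1d, grown in DMEM with 10% heat-inactivated FBS and 0.6 mg/mL G418, plated 6000 cells/well and cultured 48 h at 37 °C. Loaded 2 h at 37 °C with Calcium Green (4 μM), 0.2% pluronic acid and 2.5 mM probenecid in HEPES buffer pH 7.4. FLIPR read at room temperature: 10 s baseline, then 50 s after compound. 11-point curves as % of 40 μM phenylephrine response, top concentration typically 5 μM.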

[2] = biological target: T2, Alpha-2A adrenergic receptor (Homo sapiens) (UniProt P08913); test: Efficacy as percentage of the maximal effect observed for nonselective agonist UK-14304 in CHO cells expressing human Alpha-2A adrenergic receptor; format: functional, cell-based
T2 sequence (whole entry): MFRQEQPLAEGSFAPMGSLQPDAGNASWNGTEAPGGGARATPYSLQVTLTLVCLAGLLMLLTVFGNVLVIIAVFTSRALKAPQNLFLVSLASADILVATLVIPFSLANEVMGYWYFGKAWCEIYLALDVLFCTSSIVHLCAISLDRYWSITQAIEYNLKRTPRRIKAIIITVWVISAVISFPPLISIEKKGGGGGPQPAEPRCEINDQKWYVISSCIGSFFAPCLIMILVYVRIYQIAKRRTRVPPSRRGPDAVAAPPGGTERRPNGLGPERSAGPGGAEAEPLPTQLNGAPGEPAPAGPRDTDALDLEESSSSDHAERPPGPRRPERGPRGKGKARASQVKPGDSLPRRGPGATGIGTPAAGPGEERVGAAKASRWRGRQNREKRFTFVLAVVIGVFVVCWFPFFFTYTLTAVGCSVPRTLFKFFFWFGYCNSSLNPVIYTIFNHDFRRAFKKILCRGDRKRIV

[3] = biological target: T3, Alpha-2A adrenergic receptor (Homo sapiens, UniProt P08913); test: Affinity to human Alpha-2A adrenergic receptor determined by radioligand binding techniques from chinese hamster ovary (CHO) cells; format: cell-based
T3 sequence (P08913 whole entry): T2 sequence (whole entry)

[4] = biological target: T3, Alpha-2A adrenergic receptor; test: Agonist potency at Alpha-2A adrenergic receptor expressed in CHO cells; format: functional, cell-based
[5] = biological target: T4, Alpha-2C adrenergic receptor (Homo sapiens, UniProt P18825); test: Agonist potency at Alpha-2C adrenergic receptor expressed in CHO cells; format: functional, cell-based
T4 sequence (P18825 whole entry): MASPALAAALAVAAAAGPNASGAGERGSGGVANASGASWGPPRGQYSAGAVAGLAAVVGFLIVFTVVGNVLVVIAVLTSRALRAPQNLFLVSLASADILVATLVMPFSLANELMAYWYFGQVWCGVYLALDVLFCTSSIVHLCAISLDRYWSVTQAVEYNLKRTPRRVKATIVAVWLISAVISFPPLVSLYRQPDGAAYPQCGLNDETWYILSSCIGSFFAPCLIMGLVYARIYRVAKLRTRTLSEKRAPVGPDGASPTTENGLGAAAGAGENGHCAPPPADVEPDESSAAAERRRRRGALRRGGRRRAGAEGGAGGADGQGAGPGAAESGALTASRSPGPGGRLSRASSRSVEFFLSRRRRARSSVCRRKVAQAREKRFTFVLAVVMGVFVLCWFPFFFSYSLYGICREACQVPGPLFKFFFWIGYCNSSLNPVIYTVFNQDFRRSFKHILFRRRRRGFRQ

[6] = biological target: T5, Alpha-1B adrenergic receptor (Homo sapiens, UniProt P35368); test: Agonist potency at Alpha-1B adrenergic receptor expressed in rat-1 fibroblasts; format: functional
T5 sequence (P35368 whole entry): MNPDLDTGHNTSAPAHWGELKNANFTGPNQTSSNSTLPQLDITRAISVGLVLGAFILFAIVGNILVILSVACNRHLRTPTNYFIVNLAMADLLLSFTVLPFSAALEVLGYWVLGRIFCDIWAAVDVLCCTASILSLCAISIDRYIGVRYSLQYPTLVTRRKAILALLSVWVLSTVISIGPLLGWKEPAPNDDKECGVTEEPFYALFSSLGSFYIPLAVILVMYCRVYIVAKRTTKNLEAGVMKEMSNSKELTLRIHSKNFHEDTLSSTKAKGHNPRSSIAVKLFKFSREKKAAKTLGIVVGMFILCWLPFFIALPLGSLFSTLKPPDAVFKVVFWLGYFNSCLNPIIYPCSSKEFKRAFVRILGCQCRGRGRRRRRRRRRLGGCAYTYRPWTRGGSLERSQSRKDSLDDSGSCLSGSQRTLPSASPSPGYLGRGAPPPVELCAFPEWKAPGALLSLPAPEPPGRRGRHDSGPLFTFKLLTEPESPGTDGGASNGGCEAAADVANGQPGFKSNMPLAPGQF

[7] = biological target: T6, Alpha-1B adrenergic receptor (Homo sapiens) (UniProt P35368); test: Efficacy as % of the maximal effect observed for nonselective agonist phenylephrine in rat-1 fibroblasts expressing human Alpha-1B adrenergic receptor; format: functional; in short: as §1
T6 sequence (whole entry): T5 sequence (P35368 whole entry)

[8] = biological target: T3, Alpha-2A adrenergic receptor; test: Agonist potency at Alpha-2A stably expressed in CHO cells.; format: functional, cell-based
[9] = biological target: T4, Alpha-2C adrenergic receptor; test: Agonist potency at Alpha-2C adrenergic receptor assayed in CHO cells expressing human Alpha-2C adrenergic receptor; format: functional, cell-based

With `CCCS(=O)(=O)c1ccccc1NCC1=NCCN1` the Max [1] was 115% and the Max [2] was 23%.

`CSc1c(F)cccc1NCC1=NCCN1` was tested, and the Ki [3] was 166 nM, the Max [1] was 91% and the Max [2] was 102%. It also gave an EC50 [4] of 100 nM, an EC50 [5] of 15.8 nM and an EC50 [6] of 85.1 nM. For the same molecule, the Max [7] was 48%.

Work on `COc1ccc(SC)c(NCC2=NCCN2)c1` yielded a Ki [3] of 219 nM, a Max [1] of 101% and a Max [2] of 52%. The EC50 [6] was 3.63 nM, the Max [7] was 92% and the EC50 [8] was 447 nM and 200 nM.

Molecule `CSc1cc(F)ccc1NCC1=NCCN1` has a Ki [3] of 58.9 nM, a Max [1] of 93% and a Max [2] of 47%. It also gave an EC50 [6] of 6.03 nM, a Max [7] of 78% and an EC50 [8] of 316 nM. For the same molecule, the EC50 [9] was 100 nM.

Work on `CSc1ccc(C)cc1NCC1=NCCN1` yielded a Ki [3] of 63.1 nM, a Max [1] of 101% and a Max [2] of 87%. The EC50 [6] was 0.417 nM, the Max [7] was 96% and the EC50 [8] was 25.1 nM. For the same molecule, the EC50 [9] was 8.91 nM.

`CSc1ccccc1NCC1=NCCN1` was tested, and the Ki [3] was 47.9 nM, the Max [2] was 76% and the EC50 [5] was 5.62 nM.

`CCS(=O)(=O)c1ccccc1NCC1=NCCN1` showed a Ki [3] of 1320 nM, a Max [1] of 115% and a Max [2] of 10%. The EC50 [4] was greater than 10000 nM, the EC50 [5] was 5010 nM and the EC50 [6] was greater than 100000 nM.

With `CS(=O)(=O)c1c(F)cccc1NCC1=NCCN1` the Ki [3] was greater than 7940 nM, the Max [2] was 64% and the EC50 [4] was greater than 10000 nM. The EC50 [5] was 501 nM and the EC50 [6] was greater than 100000 nM.

Molecule `CS(=O)(=O)c1ccc(F)cc1NCC1=NCCN1` has a Ki [3] of 4470 nM, a Max [1] of 96% and a Max [2] of 18%. It also gave an EC50 [6] greater than 100000 nM, an EC50 [8] greater than 10000 nM and an EC50 [9] of 2000 nM.

Work on `CC(C)S(=O)(=O)c1ccccc1NCC1=NCCN1` yielded a Ki [3] of 2950 nM, a Max [1] of 70% and an EC50 [4] greater than 10000 nM. For the same molecule, the EC50 [5] was greater than 10000 nM and the EC50 [6] was greater than 10000 nM.

Molecule `CSc1ccc(C(F)(F)F)cc1NCC1=NCCN1` has a Ki [3] of 200 nM, a Max [1] of 111% and a Max [2] of 40%. The EC50 [6] was 6.03 nM, the Max [7] was 114% and the EC50 [8] was greater than 10000 nM. For the same molecule, the EC50 [9] was 7.94 nM.

With `CCSc1ccccc1NCC1=NCCN1` the Ki [3] was 81.3 nM, the Max [1] was 109% and the Max [2] was 67%. The EC50 [4] was 251 nM, the EC50 [6] was 13.8 nM and the Max [7] was 82%. For the same molecule, the EC50 [9] was 28.2 nM.

With `Cc1ccc(S(C)(=O)=O)c(NCC2=NCCN2)c1` the Ki [3] was 3890 nM, the Max [1] was 98% and the Max [2] was 24%. The EC50 [6] was 141 nM, the Max [7] was 91% and the EC50 [8] was greater than 10000 nM. It also gave an EC50 [9] of 1120 nM.

Molecule `CS(=O)(=O)c1cc(F)ccc1NCC1=NCCN1` has a Ki [3] of 398 nM, a Max [1] of 61% and a Max [2] of 19%. For the same molecule, the EC50 [4] was greater than 10000 nM, the EC50 [5] was greater than 10000 nM and the EC50 [6] was greater than 100000 nM.

Work on `CC(C)Sc1ccccc1NCC1=NCCN1` yielded a Ki [3] of 81.3 nM, a Max [1] of 115% and a Max [2] of 64%. It also gave an EC50 [4] of 417 nM, an EC50 [5] of 28.2 nM and an EC50 [6] of 61.7 nM. The Max [7] was 29%.

With `CS(=O)(=O)c1ccc(C(F)(F)F)cc1NCC1=NCCN1` the Ki [3] was greater than 7940 nM, the Max [1] was 95% and the Max [2] was 33%. The EC50 [6] was greater than 100000 nM, the EC50 [8] was greater than 10000 nM and the EC50 [9] was greater than 10000 nM.

In the case of `CSc1ccc(Cl)cc1NCC1=NCCN1`, the Ki [3] is reported as 41.7 nM, the Max [1] is reported as 82% and the Max [2] is reported as 93%. For the same molecule, the EC50 [6] was 0.501 nM, the Max [7] was 103% and the EC50 [8] was 6.31 nM. It also gave an EC50 [9] of 2.82 nM.

`CS(=O)(=O)c1cccc(F)c1NCC1=NCCN1` showed a Ki [3] of 871 nM, a Max [1] of 106% and a Max [2] of 38%. The EC50 [6] was greater than 100000 nM, the EC50 [8] was greater than 10000 nM and the EC50 [9] was 447 nM.

`CS(=O)(=O)c1ccccc1NCC1=NCCN1` gave a Ki [3] of 5620 nM, a Max [1] of 103% and a Max [2] of 11%. For the same molecule, the EC50 [6] was greater than 100000 nM, the EC50 [8] was greater than 10000 nM and the EC50 [9] was 3160 nM.

`CS(=O)(=O)c1ccc(Cl)cc1NCC1=NCCN1` showed a Ki [3] greater than 7940 nM, a Max [1] of 91% and a Max [2] of 42%. The EC50 [6] was 61.7 nM, the Max [7] was 103% and the EC50 [8] was greater than 10000 nM. It also gave an EC50 [9] of 794 nM.

Molecule `C[S+]([O-])c1ccccc1NCC1=NCCN1` (stereo not drawn) has a Ki [3] of 977 nM, a Max [1] of 91% and a Max [2] of 21%. It also gave an EC50 [4] greater than 10000 nM, an EC50 [5] greater than 10000 nM and an EC50 [6] greater than 100000 nM.

Molecule `CS(=O)(=O)c1cc(Cl)ccc1NCC1=NCCN1` has a Ki [3] of 5010 nM, a Max [1] of 41% and a Max [2] of 38%. For the same molecule, the EC50 [8] was greater than 10000 nM and the EC50 [9] was greater than 10000 nM.

Work on `CSc1ccc(F)cc1NCC1=NCCN1` yielded a Ki [3] of 18.2 nM, a Max [1] of 90% and a Max [2] of 96%. It also gave an EC50 [6] of 1.86 nM, a Max [7] of 92% and an EC50 [8] of 25.1 nM. The EC50 [9] was 5.62 nM.
